Test results reported in publication PMC6247954 (Cell, 2018).
Values belong to the compound of their own block, whether it stands above or below them.

What was measured:
[1] = system: ID8; assay: ID8-VEGF-Defensin syngeneic ovarian cancer mouse model; format: in vivo
In short: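 Female C57BL/6NHsd mice aged 7–8 weeks were injected i.p. with 2.5×10^5 ID8-VEGF-Defensin mouse ovarian cancer cells. From day 3, test compound (1 or 10 mg/kg) or vehicle (5% DMSO in PBS) was given i.p. every 3 days for the whole experiment. Groups were randomly assigned.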

[2] = system: SW48; assay: s.c. SW48 xenograft model in NSG mice; format: in vivo
In short: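 2×10^6 SW48 cells injected s.c. into the flank of randomly assigned, gender-matched 8–10-week-old NSG mice. Once tumours were palpable, 20mg/kg test compound or vehicle given i.p. every other day, for 10 weeks. Tumour size measured by caliper (mean+SEM, Student's t-test); survival recorded in days.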

[3] = system: pSer2 of RNAPII CTD (CDK9 target); assay: Western Blot of CDK substrates after MC180295 treatment; format: cell-based; settings: 2hrs treatment
[4] = target: CDK9/CyclinT1 (Homo sapiens, UniProt P50750); assay: Isotope kinase activity assay with recombinant CDK9/CyclinT1 and BRG1; format: biochemical; settings: 1μM inhibitor, 32γ-ATP
In short: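 Recombinant active full-length CDK9/Cyclin T1 (1.2 μg) pre-incubated 15 min with or without 1μM test compound. Purified BRG1 (0.8 μg) then added, 1 hr at 30 °C in KAS buffer containing 5μCi/μl 32γ-ATP. Reaction stopped by heating at 65 °C for 5 min.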

[5] = system: CDK1/2 substrates; assay: Western Blot of CDK substrates after MC180295 treatment; format: cell-based; settings: 2hrs treatment
[6] = system: YB5 cells (silenced CMV-GFP); assay: GFP reactivation in YB5 measured by flow cytometry; format: cell-based, human; settings: for GFP reactivation by GSK-3 inhibitors: YB5, multiple doses, single exposure for four days
[7] = system: substrates of CDK4/6; assay: Western Blot of CDK substrates after MC180295 treatment; format: cell-based; settings: 2hrs treatment
[8] = system: cancer cell lines vs normal lung fibroblast (IMR90); assay: Anti-proliferation assay; format: cell-based, human; settings: four days after one-time exposure; 5μM HH1 or 0.1μM MC180295
In short: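 Cells seeded in 96-well plates at 40% confluency. Medium refreshed next day, test compound added directly, then cultured two more days at 37°C. Drug-free medium on day four. Cells trypsinised on day 5, mixed 1:1 with trypan blue and counted on an automated counter. Each sample counted at least three times and averaged; triplicate wells per condition.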

[9] = target: GSK-3α (Homo sapiens, UniProt P49840); assay: Kinome screening of 250 kinases at 1μM; format: biochemical
In short: (§1)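 Kinase assays were run by a contract lab on a microfluidic mobility-shift platform. Each target kinase was incubated with fluorescently labelled substrate and test compound in a standardized reaction mixture.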

[10] = system: human T lymphocytes; assay: Humanized PBMC NSG mice; format: in vivo; settings: 10 mg/kg or 20 mg/kg for 14 days
[11] = system: GFP and GLDC expression in tumors; assay: Pharmacodynamics study in NSG mice; format: in vivo; settings: two-week every other day treatment, qPCR
In short: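 Six gender-matched 8–10-week-old NSG mice randomised to vehicle or drug. 2×10^6 cells injected into the flank. 20mg/kg test compound given i.p. every other day for two weeks, starting when tumours were palpable 9 days after engraftment. Tumours homogenised, total mRNA extracted, expression measured by qPCR; N=3, mean+SEM, Student's t-test.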

[12] = system: SW48-luc cells; assay: i.p. SW48-luc model in NSG mice; format: in vivo
In short: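 SW48 cells transfected with ffluc2-eGFP, GFP-positive cells sorted one week later and expanded. Cells injected i.p. into male and female age- and gender-matched NSG mice. Once tumour burden was seen by bioluminescence, mice randomised to 5–20mg/kg test compound or solvent i.p. every other day (3 vehicle, 5 treated). Imaged 5 min after i.p. D-luciferin. Endpoint: natural death or ascites; survival by log-rank (Mantel-Cox).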

[13] = system: panel of 250 kinases; assay: Kinome screening of 250 kinases at 1μM; format: biochemical, human
In short: as §1

[14] = system: HL60 cell line; assay: HL60 differentiation; format: cell-based, human; settings: single dose exposure for four days
In short: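 HL60 cells received one dose 24 h after seeding, drug-free medium on day 3, and analysis on day 4. Cells were washed and stained with PI plus FITC-CD11b or isotype IgG, then read on a Guava flow cytometer. Positive controls were 1μM ATRA and 1.25% DMSO.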

[15] = system: YB5; assay: Cell cycle analysis by propidium iodide staining; format: cell-based, human; settings: four days after single exposure
In short: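 YB5 cells received a single drug dose 24 h after seeding, with drug-free medium replaced three days later. They were analysed four days after treatment by propidium iodide staining and FACSCalibur flow cytometry. Sub-G1 fraction was taken as the apoptotic proportion. N=3.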

[16] = system: YB5 and HCT116; assay: Soft agar colony formation assay; format: cell-based, human; settings: single dose pre-exposure for four days
In short: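 Cells were pretreated with a range of test compound concentrations, kept in drug for two more days, and switched to drug-free medium the day before seeding (four days total). 1000 cells were plated in Noble agar with 2x medium (20% FBS, 2% penicillin/streptomycin). Plates were grown two weeks at 37°C, then stained with 0.005% crystal violet in 10% EtOH.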

[17] = target: GSK-3β (Homo sapiens, UniProt P49841); assay: Kinome screening of 250 kinases at 1μM; format: biochemical
In short: as §1

[18] = system: YB5 cells; assay: qPCR of hypermethylated silenced genes in YB5; format: cell-based, human; settings: for reactivation of SYNE1 and MGMT: YB5, 24hr treatment, qPCR
[19] = system: CDK9; settings: read-out: IC50 for CDK9; ref Asghar et al., 2015; cited from earlier work
[20] = system: CDK1; settings: read-out: IC50 for CDK1; ref Asghar et al., 2015; cited from earlier work
[21] = system: CDK4; settings: read-out: IC50 for CDK4; ref Asghar et al., 2015; cited from earlier work
[22] = system: YB5 cells; assay: Time-course RNA-seq in YB5; format: cell-based, human; settings: after excluding genes downregulated at 2hr/4hr

Sequence of CDK9/CyclinT1 (P50750 whole entry): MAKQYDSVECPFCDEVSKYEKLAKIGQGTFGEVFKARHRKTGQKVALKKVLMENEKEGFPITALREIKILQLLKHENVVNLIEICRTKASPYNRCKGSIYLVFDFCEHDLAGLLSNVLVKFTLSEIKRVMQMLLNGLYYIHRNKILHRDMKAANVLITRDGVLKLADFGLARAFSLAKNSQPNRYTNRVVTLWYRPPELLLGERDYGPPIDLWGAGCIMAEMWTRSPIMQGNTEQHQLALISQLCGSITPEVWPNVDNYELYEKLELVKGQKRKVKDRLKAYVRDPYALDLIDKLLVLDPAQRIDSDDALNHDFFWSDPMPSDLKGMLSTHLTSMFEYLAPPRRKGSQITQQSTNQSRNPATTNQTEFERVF
Sequence of CDK9/CyclinT1 (O60563 whole entry partner): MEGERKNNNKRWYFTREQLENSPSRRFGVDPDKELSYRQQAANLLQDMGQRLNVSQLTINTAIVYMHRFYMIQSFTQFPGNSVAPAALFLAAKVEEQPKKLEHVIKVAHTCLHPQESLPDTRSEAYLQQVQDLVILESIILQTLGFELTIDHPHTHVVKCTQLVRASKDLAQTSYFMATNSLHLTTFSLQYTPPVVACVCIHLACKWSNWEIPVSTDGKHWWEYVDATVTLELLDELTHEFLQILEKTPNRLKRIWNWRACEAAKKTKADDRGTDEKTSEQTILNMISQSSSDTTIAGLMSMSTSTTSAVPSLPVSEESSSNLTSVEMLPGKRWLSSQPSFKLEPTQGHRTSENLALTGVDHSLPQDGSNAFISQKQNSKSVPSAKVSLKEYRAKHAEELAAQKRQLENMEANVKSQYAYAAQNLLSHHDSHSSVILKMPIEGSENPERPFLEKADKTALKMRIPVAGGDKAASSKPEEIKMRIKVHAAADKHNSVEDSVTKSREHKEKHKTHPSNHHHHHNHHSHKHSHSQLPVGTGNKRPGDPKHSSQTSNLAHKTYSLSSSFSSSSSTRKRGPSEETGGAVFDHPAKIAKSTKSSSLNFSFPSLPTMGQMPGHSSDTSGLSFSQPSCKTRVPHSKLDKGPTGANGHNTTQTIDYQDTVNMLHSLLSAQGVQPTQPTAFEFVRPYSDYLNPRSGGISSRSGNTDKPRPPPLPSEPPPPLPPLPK
Sequence of GSK-3α (P49840 whole entry): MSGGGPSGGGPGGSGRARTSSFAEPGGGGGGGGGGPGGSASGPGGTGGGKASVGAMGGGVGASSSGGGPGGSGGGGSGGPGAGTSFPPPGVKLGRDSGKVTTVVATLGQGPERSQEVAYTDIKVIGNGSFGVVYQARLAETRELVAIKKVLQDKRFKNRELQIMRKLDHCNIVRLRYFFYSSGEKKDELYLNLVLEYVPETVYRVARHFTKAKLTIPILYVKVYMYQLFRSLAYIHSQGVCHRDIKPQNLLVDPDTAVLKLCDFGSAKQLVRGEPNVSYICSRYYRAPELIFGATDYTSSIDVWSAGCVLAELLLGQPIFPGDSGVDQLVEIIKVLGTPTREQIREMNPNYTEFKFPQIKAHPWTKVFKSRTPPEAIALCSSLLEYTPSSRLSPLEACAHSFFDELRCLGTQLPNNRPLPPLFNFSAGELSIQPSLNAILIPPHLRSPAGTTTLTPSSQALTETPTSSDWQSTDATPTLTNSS
Sequence of GSK-3β (P49841 whole entry): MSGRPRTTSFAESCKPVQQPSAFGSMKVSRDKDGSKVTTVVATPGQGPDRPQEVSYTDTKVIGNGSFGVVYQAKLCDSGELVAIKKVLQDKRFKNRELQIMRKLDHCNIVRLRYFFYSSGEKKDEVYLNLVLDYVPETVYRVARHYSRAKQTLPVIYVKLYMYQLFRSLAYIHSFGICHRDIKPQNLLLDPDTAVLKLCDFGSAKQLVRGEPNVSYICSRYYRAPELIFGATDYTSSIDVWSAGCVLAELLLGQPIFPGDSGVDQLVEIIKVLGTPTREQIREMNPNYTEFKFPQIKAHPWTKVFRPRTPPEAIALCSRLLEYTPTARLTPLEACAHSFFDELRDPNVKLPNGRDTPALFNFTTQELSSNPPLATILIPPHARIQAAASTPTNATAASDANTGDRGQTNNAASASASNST

Compound: CC(C)(C)c1cnc(CSc2cnc(NC(=O)C3CCNCC3)s2)o1 [SNS-032]
survival ([1]; 10mg/kg): extended survival
tumor burden (ascites fluid) ([1]; 10mg/kg): reduced tumor burden
activated dendritic cells (CD80/CD86+ and CD11c/MHCII+) in the tumor microenvironment ([1]; flow cytometry of ascites): increased populations of activated dendritic cells
immune cells (CD45+) and T cells (CD3+) in the tumor microenvironment ([1]; flow cytometry of ascites): increased populations of immune cells (CD45+) and T cells (CD3+)
tumor growth ([2]; 20mg/kg qod): tumors grew slower

Compound: Nc1nc(N[C@H]2CC3CCC2C3)sc1C(=O)c1ccccc1[N+](=O)[O-] (stereo partly drawn) [MC180295, (4-amino-2-(((2S)-bicyclo[2.2.1]heptan-2-yl)amino)thiazol-5-yl)(2-nitrophenyl)methanone]
dephosphorylation of Ser2 (pSer2) [3]: dephosphorylated at nanomolar doses
phosphorylation of RNA-Pol-ll CTD, BRG1 and CDK9 by CDK9 [4]: unphosphorylated after CDK9 inhibition
effect on CDK1/2 substrates [5]: not affected at all
GFP+ cells ([6]; YB5, 500nM, four days after single dose): ~ 60%
concentration active for GFP reactivation ([6]; YB5, four days after single dose): 50 nM
effect on substrates of CDK4/6 [7]: only affected at substantially higher doses
reduction of proliferation, cancer cells compared to IMR90 [8]: more effective in reducing proliferation of cancer cells
inhibition of GSK-3α [9]: inhibited
killing of human T lymphocytes in vivo [10]: did not kill human T lymphocytes
ratio of CD4 and CD8 T cells in vivo [10]: did not affect the ratio of CD4 and CD8 T cells
mouse survival ([2]; 20mg/kg i.p. qod): improved mouse survival
toxicity as measured by body weight ([2]; 20mg/kg qod): without causing overt toxicity
tumor growth ([2]; 20mg/kg qod): tumors grew slower
reactivation of GFP and GLDC in tumors [11]: reactivated GFP and GLDC in a dose dependent manner
body weights ([12]; every other day treatment): did not affect body weights
survival of the mice ([12]; i.p. every other day, log-rank test): significantly extend survival
selectivity within the human kinome [13]: highly selective against CDKs
induction of differentiation marker CD11b [14]: significant induction
cell cycle arrest [15]: no cell cycle arrest
sub-G1 subpopulation [15]: an increase in the sub-G1 subpopulation
reduction of colony formation in soft agar [16]: 30–80%
inhibition of GSK-3β [17]: inhibited

phosphorylation of RNA-Pol-ll CTD, BRG1 and CDK9 by CDK9 [4]: unphosphorylated after CDK9 inhibition
Compound: CN1CC[C@H](c2c(O)cc(O)c3c(=O)cc(-c4ccccc4Cl)oc23)[C@H](O)C1 [flavopiridol]
reactivation of SYNE1 and MGMT [18]: led to gene reactivation

Compound: O=C(/C=C/N1C[C@H]2C[C@@H]1CN2c1ccccn1)c1ccccc1O [PFI-3]
effect on GFP activation by CDK9 inhibitors ([6]; YB5, 72hr daily pretreatment followed by 24hr co-treatment with HH1 or iCDK9): inhibited GFP activation by CDK9 inhibitors in a dose-dependent manner

Compound: Cc1c[nH]c(-c2cnc(NCCNc3ccc(C#N)cn3)nc2-c2ccc(Cl)cc2Cl)n1 [CHR99021]
GFP reactivation by GSK-3 inhibitors [6]: no GFP reactivation

Compound: [Cl-].[Li+] [LiCl]
GFP reactivation by GSK-3 inhibitors [6]: no GFP reactivation

Compound: NC1CCC(Nc2cc(-c3cccc(NCc4cccc(F)c4)n3)c(Cl)cn2)CC1 (centres unmarked) [iCDK9]
reactivation of SYNE1 and MGMT [18]: led to gene reactivation

Compound: Nc1ncn([C@H]2C[C@H](O)[C@@H](CO)O2)c(=O)n1 [DAC, decitabine]
time to reactivation of hypermethylated genes ([18]; YB5, daily 100nM, for most genes): at least 24 hrs
silenced genes (RPKM < 0.31) up [22]: 1238 genes
